Eight compounds from ChEMBL document CHEMBL1123062, “Relationship between structure and antineoplastic activity of (arylsulfonyl)hydrazones of 4-pyridinecarboxaldehyde” (1985) can be followed below.

Structures are written as SMILES.

The term T/C denotes the ratio of treated to control.

The first test relates to P388. The test is described as follows: Compound was evaluated for antitumor activity in mice (control group) bearing P388 leukemic cells and average survival time. The format is functional, Mus musculus. The method, boiled down: (§1)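 Ascites forms of Sarcoma 180 or P388 leukemia carried in CDF-1 mice. Recipients were implanted from donors with 7-day tumor growth. Compound given once daily for six consecutive days starting 24 h after implantation, with a tested range of 50–200 mg/kg per day. Hydrochloride salt solutions were adjusted to pH 6.5–7.0. Survival time was averaged, days ± SE. Body weight was tracked as a toxicity indicator.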
In turn, `CC(C)c1cc(C(C)C)c(S(=O)(=O)N/N=C/c2ccncc2)c(C(C)C)c1.Cl` registered a Time of 13.8 days.

Turning to `COc1ccc(S(=O)(=O)N/N=C/c2ccc([N+](=O)[O-])cc2)cc1.Cl`, the Time turned out to be 14.8 days.

For the compound `COc1ccc(S(=O)(=O)N/N=C/c2ccncc2)cc1.Cl`, the Time is 14.6 days.

In turn, `O=[N+]([O-])c1ccc(/C=N/NS(=O)(=O)c2ccc(Cl)cc2)cc1` showed a Time of 14.2 days.

Consider `Cc1cc(C)c(S(=O)(=O)N/N=C/c2ccncc2)c(C)c1.Cl`, for which the Time worked out at 14.6 days.

In turn, `Cl.O=[N+]([O-])c1ccc(/C=N/NS(=O)(=O)c2ccccc2)cc1` yielded a Time of 14.2 days.

In turn, `Cc1ccc(S(=O)(=O)N/N=C/c2ccncc2)cc1.Cl` gave a Time of 14.6 days.

For `Cl.O=[N+]([O-])c1ccc(S(=O)(=O)N/N=C/c2ccncc2)cc1`, the Time came out at 13.8 days.

The subject of another test is P388. Put plainly: Compound was evaluated for antitumor activity in mice bearing P388 leukemic cells and average survival time. In kind it is functional, Mus musculus. The procedure, abridged:
as §1
For the compound `CC(C)c1cc(C(C)C)c(S(=O)(=O)N/N=C/c2ccncc2)c(C(C)C)c1.Cl`, the Time stood at 17 days.

As to `COc1ccc(S(=O)(=O)N/N=C/c2ccc([N+](=O)[O-])cc2)cc1.Cl`, the Time worked out at 14.6 days.

The compound `COc1ccc(S(=O)(=O)N/N=C/c2ccncc2)cc1.Cl` registered a Time of 18 days.

Regarding `O=[N+]([O-])c1ccc(/C=N/NS(=O)(=O)c2ccc(Cl)cc2)cc1`, the Time came out at 15.2 days.

`Cc1cc(C)c(S(=O)(=O)N/N=C/c2ccncc2)c(C)c1.Cl` yielded a Time of 18.8 days.

With `Cl.O=[N+]([O-])c1ccc(/C=N/NS(=O)(=O)c2ccccc2)cc1`, the Time was 14.8 days.

Take `Cc1ccc(S(=O)(=O)N/N=C/c2ccncc2)cc1.Cl`: the Time is 17.2 days.

`Cl.O=[N+]([O-])c1ccc(S(=O)(=O)N/N=C/c2ccncc2)cc1` came in with a Time of 17.6 days.

The subject of another test is P388. The test is described as follows: Compound was evaluated for average change in body weight from onset to the termination of drug therapy in mice bearing P388 leukemic cells. The format is functional, Mus musculus. The method, boiled down: (§2)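 Ascitic Sarcoma 180 or P388 leukemia carried in CDF-1 mice; recipients transplanted from donors bearing 7-day tumors. Compound given once daily for six consecutive days from 24 h after implantation, over 50–200 mg/kg per day; hydrochloride salt solutions adjusted to pH 6.5–7.0. Mice weighed; % body-weight change onset to end of therapy taken as host toxicity; maximum effective daily dose reported from survival prolongation.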
Regarding `COc1ccc(S(=O)(=O)N/N=C/c2ccc([N+](=O)[O-])cc2)cc1.Cl`, the Weight change is recorded as -5.7%.

On to `COc1ccc(S(=O)(=O)N/N=C/c2ccncc2)cc1.Cl`, for which the Weight change was determined as 0.7%.

For the compound `O=[N+]([O-])c1ccc(/C=N/NS(=O)(=O)c2ccc(Cl)cc2)cc1`, the Weight change is listed as -2.4%.

With `Cc1cc(C)c(S(=O)(=O)N/N=C/c2ccncc2)c(C)c1.Cl`, the Weight change was -2.2%.

The next test has as its system P388. Put plainly: Maximum effective daily dose required to inhibit the tumors of P388 leukemia. In kind it is functional, Mus musculus. The method, boiled down: as §2
On to `CC(C)c1cc(C(C)C)c(S(=O)(=O)N/N=C/c2ccncc2)c(C(C)C)c1.Cl`, for which the Dose was 200 mg/kg.

Consider `COc1ccc(S(=O)(=O)N/N=C/c2ccc([N+](=O)[O-])cc2)cc1.Cl`, for which the Dose was 200 mg/kg.

With `COc1ccc(S(=O)(=O)N/N=C/c2ccncc2)cc1.Cl`, the Dose worked out at 150 mg/kg.

Turning to `O=[N+]([O-])c1ccc(/C=N/NS(=O)(=O)c2ccc(Cl)cc2)cc1`, the Dose is 200 mg/kg.

For `Cc1cc(C)c(S(=O)(=O)N/N=C/c2ccncc2)c(C)c1.Cl`, the Dose worked out at 100 mg/kg.

As for `Cl.O=[N+]([O-])c1ccc(/C=N/NS(=O)(=O)c2ccccc2)cc1`, the Dose was found to be 150 mg/kg.

Consider `Cc1ccc(S(=O)(=O)N/N=C/c2ccncc2)cc1.Cl`, for which the Dose turned out to be 150 mg/kg.

Regarding `Cl.O=[N+]([O-])c1ccc(S(=O)(=O)N/N=C/c2ccncc2)cc1`, the Dose amounted to 200 mg/kg.

The species named for another test is Mus musculus. Put plainly: Ratio of average survival time of treated to control mice bearing P388 leukemia. The format is functional. The procedure, abridged: (§3)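 In CDF-1 mice bearing ascitic P388 leukemia or Sarcoma 180 from 7-day donors, dosing ran once daily for six days from 24 h post-implant (range 50–200 mg/kg/day; HCl salts adjusted to pH 6.5–7.0). % T/C was the average survival time of treated over control animals × 100, reported at the maximum effective daily dose.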
With `CC(C)c1cc(C(C)C)c(S(=O)(=O)N/N=C/c2ccncc2)c(C(C)C)c1.Cl`, the T/C turned out to be 123%.

Consider `COc1ccc(S(=O)(=O)N/N=C/c2ccc([N+](=O)[O-])cc2)cc1.Cl`, for which the T/C is listed as 99%.

Regarding `COc1ccc(S(=O)(=O)N/N=C/c2ccncc2)cc1.Cl`, the T/C amounted to 123%.

Turning to `O=[N+]([O-])c1ccc(/C=N/NS(=O)(=O)c2ccc(Cl)cc2)cc1`, the T/C was found to be 107%.

`Cc1cc(C)c(S(=O)(=O)N/N=C/c2ccncc2)c(C)c1.Cl`: the T/C is listed as 129%.

On to `Cl.O=[N+]([O-])c1ccc(/C=N/NS(=O)(=O)c2ccccc2)cc1`, for which the T/C stood at 104%.

Consider `Cc1ccc(S(=O)(=O)N/N=C/c2ccncc2)cc1.Cl`, for which the T/C is 118%.

On to `Cl.O=[N+]([O-])c1ccc(S(=O)(=O)N/N=C/c2ccncc2)cc1`, for which the T/C was 128%.

For a further test, the species on record is Mus musculus. Put plainly: Ratio of average survival time of treated to control mice bearing sarcoma 180 ascites cells. In kind it is functional. The method, boiled down:
as §3
For `CC(C)c1cc(C(C)C)c(S(=O)(=O)N/N=C/c2ccncc2)c(C(C)C)c1.Cl`, the T/C is recorded as 262%.

`COc1ccc(S(=O)(=O)N/N=C/c2ccc([N+](=O)[O-])cc2)cc1.Cl`: the T/C worked out at 159%.

As to `COc1ccc(S(=O)(=O)N/N=C/c2ccncc2)cc1.Cl`, the T/C stood at 218%.

In the case of `O=[N+]([O-])c1ccc(/C=N/NS(=O)(=O)c2ccc(Cl)cc2)cc1`, the T/C was found to be 189%.

Turning to `Cc1cc(C)c(S(=O)(=O)N/N=C/c2ccncc2)c(C)c1.Cl`, the T/C came to 239%.

Regarding `Cl.O=[N+]([O-])c1ccc(/C=N/NS(=O)(=O)c2ccccc2)cc1`, the T/C is 182%.

In the case of `Cc1ccc(S(=O)(=O)N/N=C/c2ccncc2)cc1.Cl`, the T/C was 249%.

With `Cl.O=[N+]([O-])c1ccc(S(=O)(=O)N/N=C/c2ccncc2)cc1`, the T/C stood at 328%.

Another test is filed under the species Mus musculus. The test is described as follows: Average change in body weight from onset to the termination of drug therapy in mice bearing sarcoma 180 ascites cells. The format is functional. The procedure, abridged: as §2
Turning to `CC(C)c1cc(C(C)C)c(S(=O)(=O)N/N=C/c2ccncc2)c(C(C)C)c1.Cl`, the Weight change is listed as -3.1%.

On to `COc1ccc(S(=O)(=O)N/N=C/c2ccc([N+](=O)[O-])cc2)cc1.Cl`, for which the Weight change is reported as -19%.

Turning to `COc1ccc(S(=O)(=O)N/N=C/c2ccncc2)cc1.Cl`, the Weight change was -10.7%.

Take `O=[N+]([O-])c1ccc(/C=N/NS(=O)(=O)c2ccc(Cl)cc2)cc1`: the Weight change is listed as -16%.

Consider `Cc1cc(C)c(S(=O)(=O)N/N=C/c2ccncc2)c(C)c1.Cl`, for which the Weight change was -8.4%.

As to `Cl.O=[N+]([O-])c1ccc(/C=N/NS(=O)(=O)c2ccccc2)cc1`, the Weight change was -12.1%.

With `Cc1ccc(S(=O)(=O)N/N=C/c2ccncc2)cc1.Cl`, the Weight change is -14.5%.

`Cl.O=[N+]([O-])c1ccc(S(=O)(=O)N/N=C/c2ccncc2)cc1`: the Weight change was -8.1%.

Test system in a further test: not listed separately
The test is described as follows: Maximum effective daily dose required to inhibit the tumors of sarcoma 180 ascites cells. In kind it is functional, Mus musculus. The procedure, abridged:
as §2
Consider `CC(C)c1cc(C(C)C)c(S(=O)(=O)N/N=C/c2ccncc2)c(C(C)C)c1.Cl`, for which the Dose was 200 mg/kg.

For the compound `COc1ccc(S(=O)(=O)N/N=C/c2ccc([N+](=O)[O-])cc2)cc1.Cl`, the Dose amounted to 100 mg/kg.

`COc1ccc(S(=O)(=O)N/N=C/c2ccncc2)cc1.Cl` had a Dose of 100 mg/kg.

The compound `O=[N+]([O-])c1ccc(/C=N/NS(=O)(=O)c2ccc(Cl)cc2)cc1` had a Dose of 100 mg/kg.

Compound `Cc1cc(C)c(S(=O)(=O)N/N=C/c2ccncc2)c(C)c1.Cl` registered a Dose of 50 mg/kg.

Take `Cl.O=[N+]([O-])c1ccc(/C=N/NS(=O)(=O)c2ccccc2)cc1`: the Dose was determined as 150 mg/kg.

On to `Cc1ccc(S(=O)(=O)N/N=C/c2ccncc2)cc1.Cl`, for which the Dose is 100 mg/kg.

For the compound `Cl.O=[N+]([O-])c1ccc(S(=O)(=O)N/N=C/c2ccncc2)cc1`, the Dose was determined as 75 mg/kg.

Test system in another test: not listed separately
Put plainly: Compound was evaluated for antitumor activity in mice bearing sarcoma 180 ascites cells and average survival time. The format is functional, Mus musculus. The procedure, abridged:
as §1
Compound `CC(C)c1cc(C(C)C)c(S(=O)(=O)N/N=C/c2ccncc2)c(C(C)C)c1.Cl` returned a Time of 31 days.

`COc1ccc(S(=O)(=O)N/N=C/c2ccc([N+](=O)[O-])cc2)cc1.Cl` showed a Time of 23.8 days.

The compound `COc1ccc(S(=O)(=O)N/N=C/c2ccncc2)cc1.Cl` displayed a Time of 31 days.

The compound `O=[N+]([O-])c1ccc(/C=N/NS(=O)(=O)c2ccc(Cl)cc2)cc1` returned a Time of 28.4 days.

`Cc1cc(C)c(S(=O)(=O)N/N=C/c2ccncc2)c(C)c1.Cl` showed a Time of 34 days.

`Cl.O=[N+]([O-])c1ccc(/C=N/NS(=O)(=O)c2ccccc2)cc1` gave a Time of 20.8 days.

The compound `Cc1ccc(S(=O)(=O)N/N=C/c2ccncc2)cc1.Cl` displayed a Time of 36.4 days.

`Cl.O=[N+]([O-])c1ccc(S(=O)(=O)N/N=C/c2ccncc2)cc1` returned a Time of 37.4 days.

Test system in another test: not listed separately
The test is described as follows: Compound was evaluated for antitumor activity in mice (control group) bearing sarcoma 180 ascites cells and average survival time. The format is functional, Mus musculus. The method, boiled down: as §1
`CC(C)c1cc(C(C)C)c(S(=O)(=O)N/N=C/c2ccncc2)c(C(C)C)c1.Cl` yielded a Time of 11.8 days.

Compound `COc1ccc(S(=O)(=O)N/N=C/c2ccc([N+](=O)[O-])cc2)cc1.Cl` displayed a Time of 15 days.

Consider `COc1ccc(S(=O)(=O)N/N=C/c2ccncc2)cc1.Cl`, for which the Time was 14.2 days.

Regarding `O=[N+]([O-])c1ccc(/C=N/NS(=O)(=O)c2ccc(Cl)cc2)cc1`, the Time is 15 days.

`Cc1cc(C)c(S(=O)(=O)N/N=C/c2ccncc2)c(C)c1.Cl` returned a Time of 14.2 days.

The compound `Cl.O=[N+]([O-])c1ccc(/C=N/NS(=O)(=O)c2ccccc2)cc1` yielded a Time of 11.4 days.

Compound `Cc1ccc(S(=O)(=O)N/N=C/c2ccncc2)cc1.Cl` showed a Time of 14.6 days.

With `Cl.O=[N+]([O-])c1ccc(S(=O)(=O)N/N=C/c2ccncc2)cc1`, the Time is 11.4 days.

For the next test, the system named is P388. Put plainly: Compound was evaluated for antitumor activity in mice bearing P388 leukemic cells, and average change in body weight from onset to the termination of therapy. In kind it is functional, Mus musculus. The method, boiled down:
as §2
On to `CC(C)c1cc(C(C)C)c(S(=O)(=O)N/N=C/c2ccncc2)c(C(C)C)c1.Cl`, for which the Weight change is listed as -0.9%.

For `Cl.O=[N+]([O-])c1ccc(/C=N/NS(=O)(=O)c2ccccc2)cc1`, the Weight change is -0.1%.

Consider `Cc1ccc(S(=O)(=O)N/N=C/c2ccncc2)cc1.Cl`, for which the Weight change is on record as -7.6%.

Regarding `Cl.O=[N+]([O-])c1ccc(S(=O)(=O)N/N=C/c2ccncc2)cc1`, the Weight change is -7.5%.
